In test [1] the target is T1, Somatostatin receptor type 4 (Homo sapiens, UniProt P31391). Description: Displacement of [125I]somatostatin-14 (Tyr11) from human SSTR4 expressed in African green monkey COS1 cell membranes after 2 hrs by scintillation counting method. An outline of the steps:
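Membranes from transiently transfected COS-1 cells (10 μg protein) incubated 2 h at room temperature in 10 mM Hepes pH 7.5 with 5 mM MgCl2, bacitracin, 0.5% BSA and ¹²⁵I-[Tyr¹¹]-somatostatin-14 (30,000 cpm), with unlabeled somatostatin-14 and test ligands at various concentrations. Bound radioactivity read by scintillation counting.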

The target in test [2] is T2, Somatostatin receptor type 5 (Homo sapiens, UniProt P35346). Description: Displacement of [125I]somatostatin-14 (Tyr11) from human SSTR5 expressed in African green monkey COS1 cell membranes after 2 hrs by scintillation counting method. Summed up: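 SSTR-5 gene cloned into pCMV6c and transfected into COS1 cells. Membrane preparation (20 μg protein) incubated 2 h at room temperature in Na⁺-free buffer: 10 mM HEPES, 1% BSA, 5 mM MgCl2, 1 mg/ml bacitracin, pH 7.45. Contained ~10 pM [¹²⁵I-Tyr¹¹]-somatostatin-14, either alone or with somatostatin-14 and test ligands at various concentrations.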
T2 sequence (P35346 whole entry): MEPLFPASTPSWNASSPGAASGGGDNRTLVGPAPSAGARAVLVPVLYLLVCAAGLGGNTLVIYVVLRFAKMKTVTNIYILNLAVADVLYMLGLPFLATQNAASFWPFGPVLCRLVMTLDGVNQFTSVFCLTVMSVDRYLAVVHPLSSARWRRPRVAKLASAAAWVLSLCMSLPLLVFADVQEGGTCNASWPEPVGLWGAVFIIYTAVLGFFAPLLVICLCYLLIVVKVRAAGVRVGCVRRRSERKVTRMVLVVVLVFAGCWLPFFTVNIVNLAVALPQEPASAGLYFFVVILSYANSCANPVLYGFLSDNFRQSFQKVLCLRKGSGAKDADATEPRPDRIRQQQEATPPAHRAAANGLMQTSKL
For orientation: In a radioligand displacement assay an active substance lowers the binding of a labelled ligand.

Test [3] is filed under the species Homo sapiens. The test can be described thus: Selectivity ratio of Ki for human SSTR4 to Ki for human SSTR5.
The species entered for test [4] is Homo sapiens. Description: Selectivity ratio of Ki for human SSTR5 to Ki for human SSTR4.
For test [5], the target named is T1, Somatostatin receptor type 4. Description: Inhibition of human SSTR4 by radioligand binding assay.
Test [6] deals with T2, Somatostatin receptor type 5. Description: Inhibition of human SSTR5 by radioligand binding assay.

Where a SMILES comes first, the peptide text is derived from it. Bridges are numbered along the chain shown (N, C = ends). The star is where a group is joined. NH(β-GlcNAc) = CC(=O)N[C@@H]1[C@@H](O)[C@H](O)[C@@H](CO)O[C@H]1N*; Valol = CC(C)[C@@H](CO)N*

T1 sequence (P31391 whole entry): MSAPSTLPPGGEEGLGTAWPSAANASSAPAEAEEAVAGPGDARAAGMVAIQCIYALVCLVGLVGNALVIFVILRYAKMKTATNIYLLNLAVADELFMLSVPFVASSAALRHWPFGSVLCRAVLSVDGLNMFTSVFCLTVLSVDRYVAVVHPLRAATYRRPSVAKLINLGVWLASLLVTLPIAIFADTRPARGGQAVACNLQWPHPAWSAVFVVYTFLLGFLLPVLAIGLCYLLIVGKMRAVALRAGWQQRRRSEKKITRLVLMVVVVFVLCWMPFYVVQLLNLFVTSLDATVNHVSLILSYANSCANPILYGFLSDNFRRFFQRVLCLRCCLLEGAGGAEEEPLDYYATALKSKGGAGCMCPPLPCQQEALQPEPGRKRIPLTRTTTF

In the case of `NCCCCO[C@H]1[C@H](O)[C@H](OCc2ccccc2)COCCCc2cccc(O)c2C(=O)OC[C@@H]1NC(=O)Cc1c[nH]c2ccccc12`, the figures for the IC50 in test [1] and in test [2] were 1.2 µM and 3 µM, respectively. The inhibitory constant (Ki) in test [1] was 1.9 µM; in test [2], 3.2 µM.

Consider `CC(C)CCO[C@@H]1[C@@H](O)[C@@H](O)[C@H]2Cn3cc(nn3)COCCCCCCN(CCc3c[nH]c4ccccc34)CC[C@H]1O2`, for which the half-inhibitory concentration (IC50) in test [1] is 22 µM; in test [2] it was 6.2 µM. In addition, the Ki in test [1] was 21 µM; in test [2], 4.1 µM.

Turning to `NCCCCN1CCCCCCOCc2cn(nn2)C[C@H]2O[C@H](CC1)[C@H](OCc1cccc3ccccc13)[C@@H](O)[C@H]2O`, in test [1], the IC50 was more than 100 µM and the inhibition constant (Ki) is more than 100 µM. Moreover, in test [2], the concentration for half-maximal inhibition (IC50) is more than 100 µM and the Ki was more than 100 µM.

Consider `NCCCCN1CCCCCOCc2cn(nn2)C[C@H]2O[C@H](CC1)[C@H](OCc1cccc3ccccc13)[C@@H](O)[C@H]2O`, for which the half-maximal inhibitory concentration (IC50) in test [1] and in test [2] was more than 100 µM throughout. The Ki in test [1] and in test [2] was more than 100 µM each time.

As to `NCCCCC[C@@H]1[C@@H](OCc2ccccc2)[C@H](OCc2ccccc2)[C@@H](OCc2ccccc2)CN1Cc1cccc2ccccc12`, in the test listed under Homo sapiens [3], the Ratio Ki worked out at 1.46. Moreover, the Ki was determined as 1.9 µM in test [1] and 1.3 µM in test [2].

In test [1], `CC(=O)N[C@@H]1[C@@H](O)[C@H](O)[C@@H](CO)O[C@H]1NC(=O)C[C@@H]1NC(=O)[C@H](CCCCN)NC(=O)[C@H](Cc2c[nH]c3ccccc23)NC(=O)[C@H](Cc2ccccc2)NC(=O)[C@@H](NC(=O)[C@H](Cc2ccccc2)NC(C)=O)CSSC[C@@H](C(=O)N[C@H](CO)C(C)C)NC1=O` (Ac-FCFWKD(NH(β-GlcNAc))C-Valol; disulfide 2-7) yielded a half-inhibitory concentration (IC50) of 21 µM and an inhibitory constant (Ki) of 20 µM. Further, in test [2], the half-inhibitory concentration (IC50) was 5.2 µM and the affinity, expressed as Ki, was 3.4 µM.

As for `NCCCCC[C@@H]1[C@@H](O)[C@H](O)[C@@H](O)CN1Cc1cccc2ccccc12`, the Ki was more than 100 µM in test [1] and 23 µM in test [2].

Turning to `CC(=O)N[C@@H](Cc1ccccc1)C(=O)N[C@@H](C)C(=O)N[C@@H](Cc1ccccc1)C(=O)N[C@@H](Cc1c[nH]c2ccccc12)C(=O)N[C@@H](CCCCN)C(=O)N[C@@H](CC(=O)O)C(=O)N[C@@H](C)C(=O)N[C@H](CO)C(C)C` (Ac-FAFWKDA-Valol), in test [1], the 50% inhibitory concentration (IC50) was more than 100 µM and the Ki was more than 100 µM. The compound also came in with a Ki in test [2] of more than 100 µM.

With `CC(=O)N[C@@H](Cc1ccccc1)C(=O)N[C@H]1CSSC[C@@H](C(=O)N[C@H](CO)C(C)C)NC(=O)[C@H](CC(=O)O)NC(=O)[C@H](CCCCN)NC(=O)[C@H](Cc2c[nH]c3ccccc23)NC(=O)[C@H](Cc2ccccc2)NC1=O` (Ac-FCFWKDC-Valol; disulfide 2-7), the concentration for half-maximal inhibition (IC50) in test [1] came out at 7.4 µM; in test [2], 16 µM. The figures for the Ki in test [1] and in test [2] were 7.2 µM and 10 µM, respectively.

For `NC/C=C/CO[C@H]1[C@H](O)[C@H](OCc2ccccc2)COC/C=C/c2cccc(O)c2C(=O)OC[C@@H]1NC(=O)Cc1c[nH]c2ccccc12`, in test [1], the half-maximal inhibitory concentration (IC50) was 0.59 µM and the inhibition constant (Ki) was found to be 0.58 µM. In test [2], the 50% inhibitory concentration (IC50) was determined as 1.6 µM and the affinity, expressed as Ki, was 1.1 µM.

For `NCCCCO[C@@H]1[C@@H](O)[C@H](CO)OC(O)[C@@H]1NC(=O)Cc1c[nH]c2ccccc12` (stereo not given in full), the Ki in test [1] and in test [2] was more than 100 µM each time.

Take `NCCCCCOC[C@@H]1[C@@H](OCc2ccccc2)[C@H](OCc2ccccc2)[C@@H](OCc2ccccc2)CN1CCc1c[nH]c2ccccc12`: the Ratio Ki in the test filed under Homo sapiens [4] is 1.13.

Turning to `Cc1ccc(S[C@H]2O[C@H](CO)[C@@H](O)[C@H](OCCCCN)[C@@H]2NC(=O)Cc2c[nH]c3ccccc23)cc1`, the Ratio Ki in the test listed under Homo sapiens [4] worked out at 1.8. In test [1], the IC50 stood at 6.9 µM and the inhibition constant Ki was found to be 6.8 µM. Further, in test [2], the IC50 worked out at 18 µM and the Ki was 12 µM.

Take `NCCCCCOC[C@@H]1[C@@H](O)[C@H](O)[C@@H](O)CN1CCc1c[nH]c2ccccc12`: the Ki in test [2] was more than 100 µM.

In the case of `Cc1ccc(S[C@H]2O[C@H](CO)[C@@H](O)[C@H](OC/C=C/CN)[C@@H]2NC(=O)Cc2c[nH]c3ccccc23)cc1`, the Ratio Ki in the test listed under Homo sapiens [4] was 1.8. In addition, the half-maximal inhibitory concentration (IC50) in test [1] is 2.2 µM; in test [2] it was 5.9 µM. For the same compound, the Ki turned out to be 2.1 µM in test [1] and 3.9 µM in test [2].

`C[C@@H](O)[C@@H]1NC(=O)[C@H](CCCCN)NC(=O)[C@@H](Cc2c[nH]c3ccccc23)NC(=O)[C@H](Cc2ccccc2)NC(=O)[C@@H](NC(=O)[C@@H](Cc2ccccc2)NC(=O)CN2CCN(CC(=O)O)CCN(CC(=O)O)CCN(CC(=O)O)CC2)CSSC[C@@H](C(=O)N[C@H](CO)[C@@H](C)O)NC1=O`: the half-maximal inhibitory concentration (IC50) in test [5] was 0.103 µM; in test [6], more than 1 µM.

Consider `CC(=O)O[C@H]1[C@H](OC(C)=O)[C@@H](CCCCCN)N(Cc2cccc3ccccc23)C[C@@H]1OC(C)=O`, for which the Ratio Ki in the test listed under Homo sapiens [3] worked out at 1.05. Moreover, the Ki in test [1] came to 5.4 µM; in test [2], 5.1 µM.

In general, IC50 refers to the concentration that inhibits the measured activity by half. As usually defined, the Ki is a dissociation constant, usually derived from enzyme kinetics or from competition with a known ligand.

The record behind these values is ChEMBL document CHEMBL4330062 (Eur J Med Chem, 2019).
